The target in experiment [1] is Substance-P receptor (Homo sapiens, UniProt P25103). Put plainly: Inhibitory activity against Tachykinin receptor 1 in human IM-9 cells using [125I]-labeled Boltan-Hunter substance P as radioligand. It counts as cell-based.
Experiment [2] deals with Substance-P receptor (Rattus norvegicus, UniProt P14600). The experiment is described as follows: Inhibitory activity against Tachykinin receptor 1 in rat brain using [125I]-labeled Boltan-Hunter substance P as radioligand. It counts as tissue-based.
Substance-P receptor (Rattus norvegicus, UniProt P14600), sequence (P14600 whole entry): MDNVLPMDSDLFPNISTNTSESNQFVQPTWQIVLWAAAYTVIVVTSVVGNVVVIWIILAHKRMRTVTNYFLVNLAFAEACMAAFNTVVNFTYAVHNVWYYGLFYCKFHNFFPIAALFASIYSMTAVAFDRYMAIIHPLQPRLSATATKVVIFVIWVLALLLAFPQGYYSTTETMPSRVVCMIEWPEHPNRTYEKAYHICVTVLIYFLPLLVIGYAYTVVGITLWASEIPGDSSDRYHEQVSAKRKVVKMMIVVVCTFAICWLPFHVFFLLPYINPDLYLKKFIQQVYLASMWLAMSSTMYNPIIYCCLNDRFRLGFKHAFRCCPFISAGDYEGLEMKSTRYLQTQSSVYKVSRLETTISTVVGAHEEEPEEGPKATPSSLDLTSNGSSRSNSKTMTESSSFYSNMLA
A further experiment relates to U-373 MG (Homo sapiens). Put plainly: In vitro inhibitory activity against P induced IL-6 secretion in U-373 MG Astrocytoma cells.
The subject of the next experiment is U11 MG. Put plainly: In vitro inhibitory activity against P induced phosphatidyl inositol turnover in UC-11 MG Astrocytoma cells. It counts as functional, cell-based, Homo sapiens. Put shortly: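 Human UC-11 MG astrocytoma cells; inhibition of substance P-induced phosphatidylinositol turnover; Ki in nM; mean of two determinations.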
Experiment [3] concerns the target Substance-P receptor (Mus musculus, UniProt P30548). Put plainly: Inhibitory activity against Tachykinin receptor 1 in mouse brain using [125I]-labeled Boltan-Hunter substance P as radioligand. It counts as tissue-based.
For a further experiment, the target named is T1, Neuromedin-K receptor (Rattus norvegicus, UniProt P16177).
T1 sequence (P16177 whole entry): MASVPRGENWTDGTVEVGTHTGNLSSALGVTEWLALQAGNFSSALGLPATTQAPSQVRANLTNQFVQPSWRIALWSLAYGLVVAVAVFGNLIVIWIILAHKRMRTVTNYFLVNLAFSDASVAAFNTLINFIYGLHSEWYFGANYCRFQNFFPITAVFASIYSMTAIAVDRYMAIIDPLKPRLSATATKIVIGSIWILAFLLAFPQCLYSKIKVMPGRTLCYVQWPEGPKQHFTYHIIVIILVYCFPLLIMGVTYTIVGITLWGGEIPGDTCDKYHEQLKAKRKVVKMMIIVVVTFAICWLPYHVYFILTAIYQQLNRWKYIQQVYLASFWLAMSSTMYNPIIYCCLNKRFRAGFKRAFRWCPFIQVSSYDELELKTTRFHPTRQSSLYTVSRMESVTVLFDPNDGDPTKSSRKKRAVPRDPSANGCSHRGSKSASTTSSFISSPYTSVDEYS
The experiment is described as follows: Inhibition of neurokinin B induced contraction of rat portal vein (RPV) tissue expressing Tachykinin receptor 3. It counts as functional. The note with it: read-out: pA2 (converted).

A further experiment deals with T2, Substance-K receptor (Oryctolagus cuniculus, UniProt P79218).
T2 sequence (P79218 whole entry): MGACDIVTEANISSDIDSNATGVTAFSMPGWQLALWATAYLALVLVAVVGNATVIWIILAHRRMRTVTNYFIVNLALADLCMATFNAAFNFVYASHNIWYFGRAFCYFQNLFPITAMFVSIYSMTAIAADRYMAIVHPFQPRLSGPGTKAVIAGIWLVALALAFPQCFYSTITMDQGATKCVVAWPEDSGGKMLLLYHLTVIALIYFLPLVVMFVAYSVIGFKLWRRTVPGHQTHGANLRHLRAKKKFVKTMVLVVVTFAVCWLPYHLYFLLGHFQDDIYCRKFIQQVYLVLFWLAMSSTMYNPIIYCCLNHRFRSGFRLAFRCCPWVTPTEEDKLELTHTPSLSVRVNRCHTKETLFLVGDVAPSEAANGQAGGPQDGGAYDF
The experiment is described as follows: Inhibition of neurokinin A induced contraction of rabbit pulmonary artery (RPA) tissue expressing Tachykinin receptor 2. In kind it is functional, tissue-based. The note with it: read-out: pA2 (converted).

In experiment [4] the target is Substance-P receptor (Cavia porcellus, UniProt P30547). The experiment is described as follows: Inhibitory activity against Tachykinin receptor 1 in guinea pig brain using [125I]-labeled Boltan-Hunter substance P as radioligand.
Substance-P receptor (Cavia porcellus, UniProt P30547), sequence (P30547 whole entry): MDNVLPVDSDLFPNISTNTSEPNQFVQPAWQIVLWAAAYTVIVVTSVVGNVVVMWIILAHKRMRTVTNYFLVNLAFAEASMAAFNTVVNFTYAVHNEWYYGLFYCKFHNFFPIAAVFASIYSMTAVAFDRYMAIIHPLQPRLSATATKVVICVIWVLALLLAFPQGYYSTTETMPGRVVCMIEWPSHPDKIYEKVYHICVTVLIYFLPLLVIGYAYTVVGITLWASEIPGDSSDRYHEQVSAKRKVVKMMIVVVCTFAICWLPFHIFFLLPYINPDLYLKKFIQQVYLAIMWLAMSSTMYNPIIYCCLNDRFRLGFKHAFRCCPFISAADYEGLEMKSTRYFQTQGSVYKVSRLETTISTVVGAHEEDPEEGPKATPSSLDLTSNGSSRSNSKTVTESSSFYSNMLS

Substance-P receptor (Mus musculus, UniProt P30548), sequence (P30548 whole entry): as the sequence (P14600 whole entry) above, with M7V, I15T, V266I, E367D counted along it
Substance-P receptor (Homo sapiens, UniProt P25103), sequence (P25103 whole entry): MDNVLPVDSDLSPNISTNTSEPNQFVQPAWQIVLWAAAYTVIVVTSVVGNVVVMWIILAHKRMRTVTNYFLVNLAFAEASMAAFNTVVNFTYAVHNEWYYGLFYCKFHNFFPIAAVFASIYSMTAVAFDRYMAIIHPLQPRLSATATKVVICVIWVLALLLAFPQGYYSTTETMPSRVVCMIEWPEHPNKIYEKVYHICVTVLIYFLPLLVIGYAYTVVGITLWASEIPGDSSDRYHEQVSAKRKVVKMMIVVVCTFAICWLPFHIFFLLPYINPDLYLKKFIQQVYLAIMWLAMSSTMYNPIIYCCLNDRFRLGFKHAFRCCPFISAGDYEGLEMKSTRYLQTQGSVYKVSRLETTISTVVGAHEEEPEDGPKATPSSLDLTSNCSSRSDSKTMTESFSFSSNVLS

A word on the IC50: it is the concentration needed to halve the response being measured. Low values mean greater potency, high ones weaker potency. `COc1ccccc1CN(C[C@H](Cc1c[nH]c2ccccc12)NC(=O)CN1CCN(C2CCCCC2)CC1)C(C)=O` returned a 50% inhibitory concentration (IC50) at Substance-P receptor [1] of 80.9 nM.
The same measure, in the same setting: in the case of `CC(=O)N(Cc1ccccc1)CC(Cc1c[nH]c2ccccc12)NC(=O)CN1CCN(c2ccccc2)CC1` (centres undefined) it was 2.2 nM.
On the same count and under the same terms, for `CCN(Cc1ccccc1OC)CC(Cc1c[nH]c2ccccc12)NC(=O)CN1CCN(c2ccccc2)CC1` (centres undefined) the value was 85 nM; for `COc1ccccc1CN(CC(NC(=O)CN1CCN(c2ccccc2)CC1)c1ccccc1)C(C)=O` (centres undefined), 474 nM.
Still for that read-out and setting: in the case of `COc1ccccc1CN(CC(Cc1c[nH]c2ccccc12)NC(=O)CN1CCOCC1)C(C)=O` (centres undefined) it was 27 nM.
Regarding `COc1ccccc1CN(CC(Cc1csc2ccccc12)NC(=O)CN1CCN(c2ccccc2)CC1)C(C)=O` (centres undefined), on Substance-P receptor [1], the IC50 was determined as 1.18 nM.
With `COc1ccccc1CN(CC(CC1CNc2ccccc21)NC(=O)CN1CCN(c2ccccc2)CC1)C(C)=O` (centres undefined), the IC50 on Substance-P receptor [1] turned out to be 27.4 nM.
Same read-out and setting: in the case of `COc1ccccc1CN(CC(Cc1c[nH]c2ccccc12)NC(=O)CN1CCC(N(C)C)CC1)C(C)=O` (centres undefined) it was 2.8 nM; in that of `COc1ccccc1CN(CC(Cc1c[nH]c2ccccc12)NC(=O)CN1CCN(c2ccccc2)CC1)S(C)(=O)=O` (centres undefined), 4 nM; in that of `CC(=O)N(Cc1ccccc1[N+](=O)[O-])CC(Cc1c[nH]c2ccccc12)NC(=O)CN1CCN(c2ccccc2)CC1` (centres undefined), 3 nM.
The same measure, in the same setting: for `COc1ccccc1CN(CC(Cc1c[nH]c2ccccc12)NC(=O)CN1CCC(c2ccccc2)CC1)C(C)=O` (centres undefined) the value was 4.5 nM.
Regarding `COc1ccc(CN(CC(Cc2c[nH]c3ccccc23)NC(=O)CN2CCN(c3ccccc3)CC2)C(C)=O)cc1` (centres undefined), the IC50 was found to be 1100 nM at Substance-P receptor [2] and 2.5 nM on Substance-P receptor [1].
Broadly, the Ki is the dissociation constant of the complex between target and ligand, obtained from inhibition or displacement. Consider `COc1ccccc1CN(C[C@@H](Cc1c[nH]c2ccccc12)NC(=O)CN1CCN(c2ccccc2)CC1)C(C)=O`, for which the inhibition constant (Ki) in the experiment on U-373 MG (Homo sapiens) was 1.2 nM; with U11 MG, 0.48 nM.
On Substance-P receptor [1], `COc1ccccc1CN(CC(Cc1cccc2ccccc12)NC(=O)CN1CCN(c2ccccc2)CC1)C(C)=O` (centres undefined) had an IC50 of 2.73 nM.
At Substance-P receptor [1], `COc1ccccc1CN(C=O)CC(Cc1c[nH]c2ccccc12)NC(=O)CN1CCN(c2ccccc2)CC1` (centres undefined) gave an IC50 of 0.8 nM.
Still for that read-out and setting: in the case of `CNC(=O)N(Cc1ccccc1OC)CC(Cc1c[nH]c2ccccc12)NC(=O)CN1CCN(c2ccccc2)CC1` (centres undefined) it was 3 nM; in that of `COc1ccccc1CN(CC(Cc1c[nH]c2ccccc12)NC(=O)CN1CCN(c2ccccc2)CC1)C(=O)c1ccccc1` (centres undefined), 2 nM; in that of `CC(=O)N(CCc1ccccc1)CC(Cc1c[nH]c2ccccc12)NC(=O)CN1CCN(c2ccccc2)CC1` (centres undefined), 126 nM.
With `CC(=O)N(CC1CCCCC1)CC(Cc1c[nH]c2ccccc12)NC(=O)CN1CCN(c2ccccc2)CC1` (centres undefined), the half-inhibitory concentration (IC50) at Substance-P receptor [1] was found to be 21.9 nM.
The same measure, in the same setting: in the case of `COc1ccccc1CN(CC(NC(=O)CN1CCN(c2ccccc2)CC1)C(C)C)C(C)=O` (centres undefined) it was more than 5000 nM.
With `COc1ccccc1CN(C[C@@H](Cc1c[nH]c2ccccc12)NC(=O)CN1CCN(C2CCCCC2)CC1)C(C)=O`, the IC50 at Substance-P receptor [2] worked out at 1.5 nM; on Substance-P receptor [3], 1.3 nM; on Substance-P receptor [1], 0.18 nM.
`COc1ccccc1CN(CC(NC(=O)CN1CCN(c2ccccc2)CC1)c1ccc(Cl)c(Cl)c1)C(C)=O` (centres undefined) returned an IC50 at Substance-P receptor [1] of 338 nM.
The same measure, in the same setting: for `CCCCN(CC(Cc1c[nH]c2ccccc12)NC(=O)CN1CCN(c2ccccc2)CC1)C(C)=O` (centres undefined) the value was 149 nM.
The same measure, in the same setting: in the case of `COc1ccccc1CNCC(Cc1c[nH]c2ccccc12)NC(=O)CN1CCN(c2ccccc2)CC1` (centres undefined) it was 51 nM; in that of `CC(=O)N(Cc1ccccc1Cl)CC(Cc1c[nH]c2ccccc12)NC(=O)CN1CCN(c2ccccc2)CC1` (centres undefined), 1.9 nM.
As to `COc1ccccc1CN(C[C@H](Cc1c[nH]c2ccccc12)NC(=O)CN1CCC(N2CCCCC2)CC1)C(C)=O`, the results for the Kb at Neuromedin-K receptor and at Substance-K receptor were 200 nM and 20000 nM, respectively. Also, in the experiment with U11 MG, the Ki worked out at 5600 nM.
In the case of `COC(=O)CC(=O)N(Cc1ccccc1OC)CC(Cc1c[nH]c2ccccc12)NC(=O)CN1CCN(c2ccccc2)CC1` (centres undefined), the half-maximal inhibitory concentration (IC50) at Substance-P receptor [1] is 1.28 nM.
On to `CC(=O)N(Cc1ccccc1C)CC(Cc1c[nH]c2ccccc12)NC(=O)CN1CCN(c2ccccc2)CC1` (centres undefined), for which the IC50 at Substance-P receptor [1] was determined as 3.2 nM.
As to `COc1ccccc1CC(=N)N1C[C@@H]2C(=O)CCC(c3ccccc3)(c3ccccc3)[C@@H]2C1`, the IC50 turned out to be 6.7 nM on Substance-P receptor [2], 8.7 nM on Substance-P receptor [3], 32 nM at Substance-P receptor [4] and 30 nM on Substance-P receptor [1].
`COc1ccccc1CN(CC(Cc1c[nH]c2ccccc12)NC(=O)CN1CCN(c2ccccc2)CC1)C(=O)CN(C)C` (centres undefined): the 50% inhibitory concentration (IC50) is 480 nM on Substance-P receptor [2], 200 nM on Substance-P receptor [3] and 1.54 nM at Substance-P receptor [1].
Regarding `COc1ccccc1CN(CC(Cc1c[nH]c2ccccc12)NC(=O)CN1CCN(C)CC1)C(C)=O` (centres undefined), the IC50 on Substance-P receptor [1] was 5.3 nM.
Same read-out and setting: for `CCOC(=O)N(Cc1ccccc1OC)CC(Cc1c[nH]c2ccccc12)NC(=O)CN1CCN(c2ccccc2)CC1` (centres undefined) the value was 5.5 nM.
Still for that read-out and setting: in the case of `COc1ccccc1CN(CC(Cc1c[nH]c2ccccc12)NC(=O)CN1CCCCC1)C(C)=O` (centres undefined) it was 33 nM.
With `COc1ccccc1CN(C[C@@H](Cc1c[nH]c2ccccc12)NC(=O)CN1CCC(N2CCCCC2)CC1)C(C)=O` [LANEPITANT], the figures for the Ki in the experiment on U-373 MG (Homo sapiens) and with U11 MG were 5.5 nM and 1.3 nM, respectively. In addition, the Kb at Neuromedin-K receptor and at Substance-K receptor was 20000 nM in each case.
On Substance-P receptor [1], `CC(=O)N(CC(Cc1c[nH]c2ccccc12)NC(=O)CN1CCN(c2ccccc2)CC1)c1ccccc1` (centres undefined) displayed an IC50 of more than 5000 nM.
Still for that read-out and setting: in the case of `COc1ccccc1CN(CC(Cc1ccc2ccccc2c1)NC(=O)CN1CCN(c2ccccc2)CC1)C(C)=O` (centres undefined) it was 11 nM.
With `COc1ccccc1CN(CC(Cc1c[nH]c2ccccc12)NC(=O)CN1CCN(Cc2ccccc2)CC1)C(C)=O` (centres undefined), the half-inhibitory concentration (IC50) came out at 16 nM on Substance-P receptor [2], 0.88 nM on Substance-P receptor [4] and 0.98 nM on Substance-P receptor [1].
`CC(=O)N(Cc1ccccc1C(F)(F)F)CC(Cc1c[nH]c2ccccc12)NC(=O)CN1CCN(c2ccccc2)CC1` (centres undefined) had an IC50 on Substance-P receptor [1] of 3.2 nM.
Same read-out and setting: in the case of `CC(=O)N(Cc1ccccc1Cl)CC(Cc1c[nH]c2ccccc12)NC(=O)CN1CCC(N2CCCCC2)CC1` (centres undefined) it was 0.18 nM.
The compound `COc1ccccc1CN(CCNC(=O)CN1CCN(c2ccccc2)CC1)C(C)=O` had an IC50 at Substance-P receptor [1] of more than 5000 nM.
On Substance-P receptor [1], `CC(=O)N(C)CC(Cc1c[nH]c2ccccc12)NC(=O)CN1CCN(c2ccccc2)CC1` (centres undefined) registered an IC50 of more than 5000 nM.
The same measure, in the same setting: in the case of `COc1ccccc1CN(CC(Cc1c[nH]c2ccccc12)NC(=O)CN1CC=C(c2ccccc2)CC1)C(C)=O` (centres undefined) it was 3.1 nM; in that of `CC(=O)N(Cc1ccccc1Cl)C[C@H](Cc1c[nH]c2ccccc12)NC(=O)CN1CCC(N2CCCCC2)CC1`, 159 nM; in that of `COc1ccccc1CN(CC(Cc1c[nH]c2ccccc12)NC(=O)CN1CCN(C2CCCCC2)CC1)C(C)=O` (centres undefined), 0.34 nM.
On the same count and under the same terms, in the case of `CSc1ccccc1CN(CC(Cc1c[nH]c2ccccc12)NC(=O)CN1CCN(c2ccccc2)CC1)C(C)=O` (centres undefined) it was 7.2 nM.
On to `COc1ccccc1CN(C[C@H](Cc1c[nH]c2ccccc12)NC(=O)CN1CCN(c2ccccc2)CC1)C(C)=O`, for which the Ki in the experiment on U-373 MG (Homo sapiens) was determined as 3500 nM; in the experiment on U11 MG, 630 nM. The Kb at Substance-K receptor was 20000 nM.
Consider `COc1ccccc1CN[C@H]1C2CCN(CC2)[C@H]1C(c1ccccc1)c1ccccc1` [CP-96345], for which the Ki with U-373 MG (Homo sapiens) is 4 nM; with U11 MG, 5.2 nM. Moreover, the Kb is 2510 nM on Neuromedin-K receptor and 50100 nM at Substance-K receptor.
In turn, `CCC(=O)N(Cc1ccccc1OC)CC(Cc1c[nH]c2ccccc12)NC(=O)CN1CCN(c2ccccc2)CC1` (centres undefined) displayed an IC50 at Substance-P receptor [1] of 0.81 nM.

The values are drawn from ChEMBL document CHEMBL1129738, “3-Aryl-1,2-diacetamidopropane derivatives as novel and potent NK-1 receptor antagonists” (J Med Chem, 1996).
